From PubChem
MrgX1 PAM = human MrgX1 positive allosteric modulation, primary screen. MrgX1-HEK293, Fluo-4 calcium flux, FDSS; stronger effect = higher value. B-score at 10 µM. 310,000 compounds, 0.63% hits. AID 588675;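 active = plate-corrected calcium response at least 3 library SD above typical, normal starting fluorescence, not activating the receptor alone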;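 note: compound read alongside a low EC10 to EC30 dose of BAM8-22 agonist; peak minus trough fluorescence over baseline measured at the second addition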
Target sequence (Q96LB2 whole entry, looked up): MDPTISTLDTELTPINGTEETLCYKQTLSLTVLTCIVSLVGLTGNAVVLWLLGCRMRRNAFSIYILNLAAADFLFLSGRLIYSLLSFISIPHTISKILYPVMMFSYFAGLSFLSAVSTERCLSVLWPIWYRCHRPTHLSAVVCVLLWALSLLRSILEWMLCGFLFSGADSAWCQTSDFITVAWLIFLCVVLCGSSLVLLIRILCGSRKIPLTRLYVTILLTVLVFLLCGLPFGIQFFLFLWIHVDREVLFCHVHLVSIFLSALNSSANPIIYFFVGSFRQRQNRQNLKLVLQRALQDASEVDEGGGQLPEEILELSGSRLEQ
MrgX1 agonist = agonists of human MrgX1 receptor | 310,000 compounds, 0.44% hits | B-score at 10 µM | Q96LB2 | AID 588627 | MrgX1-HEK293 cells, Fluo-4 calcium fluorescence, agonist mode; stronger effect = higher value;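 active = calcium response B-score plate-corrected fluorescence ratio at least 3 library SD, with starting fluorescence B-score inside 5 SD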
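times = overnight plating, then 30 min 37 °C plus 30 min room-temperature dye loading | assay system = stable human MrgX1 HEK293 cell line | input = fifteen thousand cells per well | signal = kinetic calcium dye fluorescence, Fluo-4 NW | dosing = compound delivered in addition one of three | read-out = B-scored fluorescence response ratio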
RGS4 act = potentiators or activators of RGS4; 310,000 compounds, 0.92% hits; AID 463111; HEK293 M3R/inducible RGS4, carbachol calcium flux Fluo4; stronger effect = lower value; B-score at 10 µM;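 active = B-score of the integrated calcium signal more than 4 SD below the library mean, with starting fluorescence not abnormally high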;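 note: negative B-score means reduced calcium response which marks RGS4 activation or potentiation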
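Detection: kinetic calcium fluorescence imaging with Fluo4-AM dye, 2 µM / Material: HEK293 cells with stable M3R and inducible RGS4 / Schedule: recording 10 s baseline at 1 Hz, 100 s post-agonist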
RGS4 inh = inhibitors of human RGS4 | P49798 | HEK293 M3R/RGS4 inducible, Fluo-4 calcium flux; stronger effect = higher value; triggered by carbachol at its EC20 | B-score at 10 µM | 310,000 compounds, 0.45% hits | AID 463165;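 active = B-score, a plate-corrected calcium signal, over three deviations above library mean, with baseline fluorescence within five deviations of library mean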;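 note: RGS4 expression induced by doxycycline in cells with stable M3 receptor; B-score is computed from the integrated fluorescence ratio over baseline after carbachol; higher B-score means a larger calcium signal and so more RGS4 inhibition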
Target sequence (P49798 whole entry, looked up): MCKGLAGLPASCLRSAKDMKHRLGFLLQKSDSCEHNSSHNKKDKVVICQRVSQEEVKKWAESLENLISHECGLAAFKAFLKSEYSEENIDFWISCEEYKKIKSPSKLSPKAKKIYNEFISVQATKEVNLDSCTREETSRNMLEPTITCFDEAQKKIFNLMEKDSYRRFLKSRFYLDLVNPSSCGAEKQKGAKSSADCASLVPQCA
MrgX1 antag = human MrgX1 receptor antagonism, primary screen. B-score at 10 µM. Q96LB2. MRGX1-HEK293 calcium flux, Fluo-4, BAM8-22 antagonism; stronger effect = lower value. 310,000 compounds, 1.3% hits. AID 588676;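 active = calcium-response B-score plate-corrected more than 3 library SD below zero, starting fluorescence within 5 deviations, no agonist response on first addition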;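 note: peak minus trough fluorescence over baseline after final BAM8-22 challenge near maximal dose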
Active calls of the source: *; i = inactive; / = not tested or not shown. Compounds with a hit are over-represented: about 3.5% of the library has one in this group of screens.

SMILES | MrgX1 PAM | MrgX1 agonist | RGS4 act | RGS4 inh | MrgX1 antag
COc1ccc(OC)c(C2=C/C(=C/c3ccccn3)C(=O)O2)c1 | i | i | -7.9* | i | i
O=C1CC(c2ccc(Cl)c([N+](=O)[O-])c2)c2ccc3ccccc3c2N1 (centres undefined) | i | i | i | i | -7.5*
O=C(NCCc1cccc(F)c1)C1CCN(S(=O)(=O)c2ccccc2)CC1 | i | i | i | i | i
CN(CC(=O)Nc1ccc(N2CCOCC2)cc1)C(=O)CCc1cc(C(C)(C)C)c(O)c(C(C)(C)C)c1 | i | i | i | i | i
Cc1ccccc1Cn1ccc(NC(=O)c2cnn3c(C(F)(F)F)cc(-c4ccco4)nc23)n1 | i | i | -7.5* | i | i
O=C(CCNS(=O)(=O)c1ccccc1)N1CCCCCC1 | i | i | -7.1* | i | i
Cc1ccc(S(=O)(=O)N2[C@@H](c3ccccc3)C(C(=O)O)=CC[C@H]2c2ccc3c(c2)OCO3)cc1 | 10* | i | / | / | i
O=C1Nc2ccc(Br)cc2/C1=C/c1ccc(C(=O)O)cc1 | i | i | i | 8* | i
OC(c1ccccc1)(C1CCCCC1)C(CN1CCOCC1)c1ccccc1 (centres undefined) | i | i | i | i | -8.2*
NS(=O)(=O)c1ccc(CCNCc2ccccc2OCc2ccc(Cl)cc2)cc1 | i | i | i | i | -7.2*
C/C(=C\c1ccccc1)C(=O)NCCCn1ccnc1 | i | i | i | i | i
Cc1c(N=C/C=C/c2ccccc2)c(=O)n(-c2ccccc2)n1C | i | i | -8.7* | i | i
CCCCn1c(SCc2cccc([N+](=O)[O-])c2)nc2ccsc2c1=O | i | i | -8.1* | i | i
CC1(c2nnc(-c3ccc(F)cc3)o2)CC(c2c(Cl)cccc2Cl)=NO1 (centres undefined) | i | i | i | i | i
Cc1cc(/C=C2/SC(=S)N(c3cccc(C(F)(F)F)c3)C2=O)c(C)n1-c1cccnc1 | 16* | i | i | i | i
CCCOc1cccc(-c2cc(-c3n[nH]c(=S)n3CC)c3ccccc3n2)c1 | i | i | -8.5* | i | i
COc1cc(C(=O)N/N=C/c2ccc(OC(=O)c3ccccc3Cl)cc2)ccc1O | i | i | -11* | i | i
Cc1ccc2[nH]c3c(c2c1)CCC3=O | i | i | i | i | i
COC(=O)c1[nH]c2ccccc2c1NC(=O)CNC1CCCCC1 | i | i | -7* | i | i
CCCCNC(=O)COC(=O)c1cc(C)oc1C | i | i | i | i | i
COc1ccccc1C(=O)NCCC(=O)N(C)CC(=O)Nc1ccc(C)cc1 | i | i | i | i | -5.2*
COc1ccc(C(=O)NNC(=S)NC(=O)c2cc(-c3ccccc3)nc3ccccc23)cc1 | i | i | i | i | -6.8*
COC(=O)c1ccc(CN(C(C)=O)c2ccccc2)o1 | i | i | -7.3* | i | i
COC(=O)Cn1c(=NC(=O)c2nc3ccccc3s2)sc2cc(S(C)(=O)=O)ccc21 | i | i | i | i | -5.2*
NC(=S)Cc1ccc(Cl)cc1Cl | i | i | i | i | i
SMILES | MrgX1 PAM | MrgX1 agonist | RGS4 act | RGS4 inh | MrgX1 antag
O=C(NCc1cccnc1)c1ccc(-c2ccccc2[N+](=O)[O-])o1 | i | i | i | i | -5.9*
COC(=O)c1ccc(-n2c(CCC(=O)O)ccc2-c2ccccc2)cc1 | i | i | i | i | i
COc1ccc(CN(C)S(=O)(=O)c2nnc(NC(=O)c3ccccc3)s2)cc1OC | i | i | i | i | i
COc1cc(/C=C/C(=O)NC(=O)c2ccccc2O)ccc1OC(C)=O | i | i | i | i | i
O=C(NCC(=O)N1CCN(c2ccccc2O)CC1)c1ccc2c(c1)OCO2 | i | i | i | i | i
COc1ccc(N2CCN(C(CNS(=O)(=O)c3ccccc3)c3ccccc3)CC2)cc1 (centres undefined) | i | i | i | i | i
CC(=O)NC(Cc1ccccc1C)C(=O)NC1CCN(C(=O)c2cccc(C)c2)CC1 (centres undefined) | i | i | i | i | i
Cc1ccc(Oc2ccc(S(=O)(=O)N3CCOCC3)cc2C(N)=O)c(-n2nc3ccccc3n2)c1 | i | i | i | i | i
Nc1c(S(=O)(=O)c2cccc(Cl)c2)c2nc3ccccc3nc2n1/N=C/c1ccc(O)c(O)c1 | i | i | i | 16* | i
CN(C)CC/C=C1/c2cc(F)ccc2Sc2ccc(Cl)cc21 | i | i | -10* | i | i
CCOC(=O)c1c(N2C(=O)Nc3ccccc3N2O)sc2c1CCCCC2 | i | 35* | i | i | i
CCCN(CCC)CCOc1cc(C)ccc1C(C)C | i | i | i | i | i
Cc1ccc2nc(NC(=O)c3cccs3)sc2c1 | i | i | / | / | i
COc1ccc2c(/C=C/c3cc[n+](C)cc3)c[nH]c2c1 | i | i | i | i | -5.8*
O=C1NCC(c2ccccc2)C1C(=O)N/N=C/c1ccc(Cl)s1 (centres undefined) | i | 31* | i | i | i
COc1ccccc1CNC(=O)C1(c2ccc(Cl)cc2)CC1 | i | i | i | i | i
CCOC(=O)N1CCN(C(=O)c2cn(CC)c3cc(N4CCN(C)CC4)c(F)cc3c2=O)CC1 | i | i | i | i | -7.6*
C#CCOCCOCCOCCNc1nc(N2CCN(C(=O)CCCCCCCCCCNC(=O)Cn3cc(C[C@@H](C)O)nn3)CC2)nc(N2CCN(C(=O)CCCCCCCCCCNC(=O)[C@@H]([C@H](C)CC)n3cc(CCCCCN)nn3)CC2)n1 | 6.9* | i | / | / | i
CCN(CC)c1ccc(C=C2C(=O)OC(C)(C(C)(C)C)OC2=O)cc1 (centres undefined) | i | 56* | i | i | i
Cn1nc(C(=O)OCC(=O)Nc2ccc(S(N)(=O)=O)cc2)c2ccccc2c1=O | i | i | i | i | i
CCCc1cc(=O)oc2cc(C)cc(O)c12 | i | 35* | i | i | i
CC1CCCCN1CC(=O)NC(c1ccccc1)c1ccccc1 (centres undefined) | i | i | -7.3* | i | i
